Published values gathered from unrelated publications.
CTSL: Procathepsin L (CTSL, Homo sapiens, UniProt P07711)

| SMILES | target | read-out | action | method | concentration | quantity | result |
| --- | --- | --- | --- | --- | --- | --- | --- |
| O=Cc1nccc2c1[nH]c1ccccc12 | CTSL | enzyme activity | inhibitor |  | 100 µM | remaining activity | 150% |
| COc1cc(-c2cncc3c2CN(C)Cc2cc(N4CCNCC4)ccc2-3)cc(OC)c1OC | Tau-tubulin kinase 2 (TTBK2, Homo sapiens, UniProt Q6IQ55) | enzyme activity | inhibitor |  | 1 µM | remaining activity | 104% |
| Oc1ncnc2[nH]ncc12 | Xanthine dehydrogenase/oxidase (XDH, Bos taurus, UniProt P80457) | enzyme activity | inhibitor | absorbance | 53 µg/mL | inhibition | 100% |
| Nc1ncnc2c1ncn2[C@@H]1O[C@H](COP(=O)(O)OP(=O)(O)OP(=O)(O)OP(=O)(O)OP(=O)(O)OC[C@H]2O[C@@H](n3cnc4c(N)ncnc43)[C@H](O)[C@@H]2O)[C@@H](O)[C@H]1O | Oxidized purine nucleoside triphosphate hydrolase (NUDT1, Homo sapiens, UniProt P36639) | enzyme activity | substrate |  |  | Km | 26 µM |
| CNc1ncc2c(/C=C/C(=O)N3CCC(OC)CC3)nn(Cc3cccc(C(F)(F)F)c3)c2n1 | Tyrosine-protein kinase Blk (BLK, Homo sapiens, UniProt P51451) | enzyme activity | inhibitor | radiometric | 1 µM | remaining activity | 84% |
| O=C1/C(=C/c2ccc(O)c(O)c2)COc2cc(O)ccc21 | CTSL | enzyme activity | inhibitor |  | 100 µM | remaining activity | 26.7% |
| C=CC(=O)N1CCC(COCC(=O)N2CCN(c3nc(-c4cnc(N)nc4C(F)F)nc(N4CCOC[C@@H]4C)n3)CC2)CC1 | Ephrin type-B receptor 1 (EPHB1, Homo sapiens, UniProt P54762) | binding |  | competition with immobilised ligand | 1 µM | remaining binding | 100% |
| N=c1c[n+](N2CCOCC2)[n-]o1 | NAD-dependent protein deacetylase sirtuin-1 (SIRT1, Homo sapiens, UniProt Q96EB6) | enzyme activity | inhibitor |  |  | KI (inactivation) | 27 µM |
| C=CC(C)(C)c1cc(/C=C/C(=O)c2ccc(O)cc2)c(OC)cc1O | CTSL | enzyme activity | inhibitor |  | 100 µM | remaining activity | 95.1% |
| Cc1cc([C@@H](C)Nc2ccccc2C(=O)O)c2nc(N3CCC(F)(F)CC3)c(C#N)c(=O)n2c1 | Serine/threonine-protein kinase STK11 (STK11, Homo sapiens, UniProt Q15831) | binding |  | competition with immobilised ligand | 1 µM | remaining binding | 92% |
